The text below walks through data of ChEMBL document CHEMBL1158499, “Synthesis and antidepressant activity of optical isomers of 2-(4-benzylpiperazin-1-yl)-1-(5-chloro-6-methoxynaphthalen-2-yl) propan-1-ol (SIPI5056)” (Bioorg Med Chem Lett, 2010).

A value given as a limit tells only on which side of the number the result lay.

For series [1], the target named is Sodium-dependent dopamine transporter (Rattus norvegicus, UniProt P23977). Description: Inhibition of [3H]dopamine reuptake at rat brain frontal cortex dopamine transporter. The series is classed as tissue-based. The method in brief: (§1)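 Rat frontal cortex synaptosomes prepared at 4 °C: tissue homogenized in ice-cold 0.32 M sucrose, spun at 1500g for 10 min, and the supernatant spun at 20,000g for 30 min. The pellet was resuspended in buffer and protein measured. Synaptosomes were preincubated with compound 5 min at 37 °C, then given 300 nM [3H]-DA or [3H]-NA for 5 min at 37 °C. Uptake was stopped on ice and samples filtered and washed with artificial cerebral fluid before scintillation counting. Active uptake was taken as the 37 °C minus 0 °C difference.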

Series [2] deals with Transporter (Rattus norvegicus, UniProt Q63380). Briefly: Inhibition of [3H]norepinephrine reuptake at rat brain frontal cortex norepinephrine transporter. The series is classed as tissue-based. Summed up: as §1
The target of series [3] is Sodium-dependent serotonin transporter (Rattus norvegicus, UniProt P31652). Briefly: Inhibition of [3H]5HT reuptake at rat brain frontal cortex serotonin transporter. The series is classed as tissue-based. The method in brief: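 Rats were decapitated and the frontal cortex was dissected on ice. The tissue was homogenised in ice-cold 0.32 M sucrose and spun at 1500g for 10 min, then the supernatant at 20,000g for 30 min (4 °C). Synaptosomes were preincubated with compound for 5 min at 37 °C. [3H]-5-HT (300 nM) was added for 5 min at 37 °C. The reaction was stopped on ice, then filtered and counted. Active uptake was taken as the 37 °C minus 0 °C difference.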

Series [4] deals with Mus musculus. Description: Antidepressant activity in po dosed mouse by forced tail suspension assay. The series is classed as functional. Summed up:
(§2)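 Mice received a single oral dose of each isomer; the ED50 (mg/kg) was derived from the forced swimming and tail suspension tests.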

A short description of series [5]: (§3) Toxicity in po dosed mouse. The series is classed as organism-based. The settings on record: in vivo. Summed up: (§4)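 Acute toxicity was tested in mice given the compound orally. The LD50 was reported in mg/kg or g/kg.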
Series [6] relates to Mus musculus. The series is described as §3. The series is classed as organism-based. The settings on record: in vivo. The method in brief: as §4
Series [7] deals with Mus musculus. Description: Antidepressant activity in po dosed mouse by forced swimming test. The series is classed as functional. Summed up:
as §2

Sequence of Transporter (Q63380 whole entry): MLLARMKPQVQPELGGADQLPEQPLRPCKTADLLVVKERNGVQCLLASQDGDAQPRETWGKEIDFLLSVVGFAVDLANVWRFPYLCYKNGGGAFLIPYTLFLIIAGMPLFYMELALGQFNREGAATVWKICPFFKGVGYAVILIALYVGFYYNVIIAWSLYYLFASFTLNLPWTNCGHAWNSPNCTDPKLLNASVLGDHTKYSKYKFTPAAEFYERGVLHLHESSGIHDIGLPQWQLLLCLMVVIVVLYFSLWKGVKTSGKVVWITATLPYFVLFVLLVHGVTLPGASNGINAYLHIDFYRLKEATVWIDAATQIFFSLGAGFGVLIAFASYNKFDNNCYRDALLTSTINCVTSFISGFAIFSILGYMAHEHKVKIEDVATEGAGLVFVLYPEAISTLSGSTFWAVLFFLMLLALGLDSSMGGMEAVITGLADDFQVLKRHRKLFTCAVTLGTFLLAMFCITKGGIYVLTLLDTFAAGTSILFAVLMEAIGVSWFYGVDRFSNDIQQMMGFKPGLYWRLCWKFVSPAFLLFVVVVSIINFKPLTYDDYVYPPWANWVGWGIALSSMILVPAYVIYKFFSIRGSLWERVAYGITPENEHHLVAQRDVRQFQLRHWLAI
Sequence of Sodium-dependent dopamine transporter (P23977 whole entry): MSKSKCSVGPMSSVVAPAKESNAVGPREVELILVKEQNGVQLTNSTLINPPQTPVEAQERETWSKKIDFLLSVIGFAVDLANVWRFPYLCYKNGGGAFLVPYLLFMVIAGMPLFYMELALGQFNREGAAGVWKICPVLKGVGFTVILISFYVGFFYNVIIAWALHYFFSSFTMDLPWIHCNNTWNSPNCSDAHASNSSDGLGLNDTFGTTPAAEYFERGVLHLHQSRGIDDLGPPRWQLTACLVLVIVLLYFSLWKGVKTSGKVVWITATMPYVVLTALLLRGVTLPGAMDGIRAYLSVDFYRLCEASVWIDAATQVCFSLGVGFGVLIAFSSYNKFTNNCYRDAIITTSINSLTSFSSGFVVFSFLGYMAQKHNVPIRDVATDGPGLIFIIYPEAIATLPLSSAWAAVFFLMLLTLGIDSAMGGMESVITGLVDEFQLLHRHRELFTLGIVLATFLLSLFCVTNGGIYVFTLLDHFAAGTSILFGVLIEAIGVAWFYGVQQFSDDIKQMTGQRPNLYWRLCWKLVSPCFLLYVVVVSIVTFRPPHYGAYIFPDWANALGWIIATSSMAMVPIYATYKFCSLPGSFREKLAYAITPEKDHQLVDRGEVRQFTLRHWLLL
Sequence of Sodium-dependent serotonin transporter (P31652 whole entry): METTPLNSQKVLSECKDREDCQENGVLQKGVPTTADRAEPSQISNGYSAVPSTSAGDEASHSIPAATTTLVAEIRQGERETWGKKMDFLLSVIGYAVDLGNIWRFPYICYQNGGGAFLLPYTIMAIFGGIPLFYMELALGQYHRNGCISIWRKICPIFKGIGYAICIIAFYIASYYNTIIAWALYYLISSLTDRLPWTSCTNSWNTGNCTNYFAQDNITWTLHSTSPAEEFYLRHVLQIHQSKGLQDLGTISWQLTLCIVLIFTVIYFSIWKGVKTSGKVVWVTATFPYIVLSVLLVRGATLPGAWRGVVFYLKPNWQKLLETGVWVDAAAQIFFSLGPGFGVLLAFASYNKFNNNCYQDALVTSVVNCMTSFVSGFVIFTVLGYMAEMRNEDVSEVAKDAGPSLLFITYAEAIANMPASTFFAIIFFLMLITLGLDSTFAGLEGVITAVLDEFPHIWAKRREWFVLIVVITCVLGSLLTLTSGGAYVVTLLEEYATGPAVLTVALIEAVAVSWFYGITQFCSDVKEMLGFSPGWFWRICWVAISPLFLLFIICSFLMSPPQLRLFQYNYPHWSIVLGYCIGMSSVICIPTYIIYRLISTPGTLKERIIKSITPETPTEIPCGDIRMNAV

As a reminder, the IC50 is the midpoint of a concentration-inhibition curve. Read a low IC50 as greater potency. The ED50 is the midpoint of the dose-response relation. Lower therefore signals an effect at a small dose. What is called LD50 is the dose expected to kill half of the subjects tested. `COc1ccc2cc([C@@H](O)[C@@H](C)N3CCN(Cc4ccccc4)CC3)ccc2c1Cl`: the IC50 was > 1000 µM in series [1], 1.25 µM in series [2] and 0.375 µM in series [3]. The compound also came in with a 50% effective dose (ED50) in series [4] of 24.5 mg/kg. In series [5], the LD50 amounted to 200 mg/kg.

Turning to `COc1ccc2cc([C@H](O)[C@H](C)N3CCN(Cc4ccccc4)CC3)ccc2c1Cl`, the IC50 in series [1] was > 1000 µM; in series [2] it was 0.425 µM; in series [3], 0.825 µM. In series [4], this compound gave an ED50 of 27.9 mg/kg. The compound also gave an LD50 in series [6] of 300 mg/kg.

With `COc1ccc2cc([C@H](O)[C@@H](C)N3CCN(Cc4ccccc4)CC3)ccc2c1Cl`, the IC50 in series [1] came out at 10 µM; in series [2], 7 µM; in series [3] it was 0.548 µM. The ED50 in series [4] is 16.5 mg/kg; in series [7], 24.5 mg/kg. In series [6], the LD50 was 1171 mg/kg.

`COc1ccc2cc([C@@H](O)[C@H](C)N3CCN(Cc4ccccc4)CC3)ccc2c1Cl` had a half-maximal inhibitory concentration (IC50) in series [2] of 0.185 µM. In series [4], this compound came in with an ED50 of 12.6 mg/kg. Further, the 50% lethal dose (LD50) in series [5] was determined as 1030 mg/kg.

`COc1ccc2cc([C@H](O)[C@H](C)N3CCN(Cc4ccccc4)CC3)ccc2c1Cl` (racemic): the LD50 in series [6] is > 1500 mg/kg.

For `COc1ccc2cc([C@H](O)[C@@H](C)N3CCN(Cc4ccccc4)CC3)ccc2c1Cl` (racemic), the LD50 in series [6] was > 220 mg/kg.
